Source: PubChem BioAssay AID602134 (Broad Institute, 2011)

experiment: transferrin endocytosis inhibition in mSR-BI cells, dose response, selectivity assay for SR-BI HDL uptake inhibitor project, imaging, Alexa594-transferrin, dry powder (AID 602134); settings: series mostly up to 35 µM; transferrin uptake change vs neutral control, negative = inhibition: at the top concentration;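 active means falling transferrin uptake with a fitted half-maximal potency at or below twice the top valid tested dose; inconclusive means flat fit with a 30 to 70% drop, or poor fit; inactive means the rest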
In short: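 Reagent: Alexa-594-labelled transferrin at 30 µg/mL final. Test system: mSR-BI cells. Times: transferrin uptake 30 min at 37 °C, stopped on ice. Read-out basis: normalized percent of cells with above-threshold perinuclear transferrin. Buffer or medium: serum-free DMEM with 1% BSA after serum wash. Measured by: high-content fluorescence imaging of Alexa-594 transferrin, DAPI nuclear stain.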

Transferrin uptake change vs neutral control, negative = inhibition, inactive:
COc1c(NC(=O)C(=O)c2ccc(OCCN3CCOCC3)c3ccccc23)cc(C(C)(C)C)cc1NS(C)(=O)=O 9.84%
CCCCCCC1CCC/C1=N\NC(N)=S (configuration not stated) -4.54%
CCC(=O)N1CCc2cc(-c3csc(NC(=O)c4ccc(F)c(OC)c4)n3)ccc21 44.9%
CC(=O)N1CCc2cc(-c3nc(NC(=O)c4cccc(OC(F)(F)F)c4)sc3C)ccc21 16.8%
CCC(=O)N1CC(C)(C)c2cc(-c3csc(NC(=O)c4cc(OC)cc(OC)c4)n3)ccc21 3.48%
COc1cc(OC)cc(C(=O)Nc2nc(-c3ccc4c(c3)CCN4C(=O)CN(C)C)cs2)c1 -33.9%
COc1ccc(-c2cc(CC(=O)N(C3CCCCC3)C(C)C(=O)NC3CCCC3)no2)cc1OC (configuration not stated) 31.6%
COCC(=O)N1CCc2cc(-c3csc(NC(=O)c4cc(OC)cc(OC)c4)n3)ccc21 16.9%
C[C@H](C(=O)NC1CCCC1)N(C(=O)Cn1nnc(-c2ccc3c(c2)OCO3)n1)C1CCCCC1 27.8%
C[C@@H]1CN([C@H](C)CO)C(=O)c2cc(NC(=O)Cc3cn(C)c4ccccc34)ccc2O[C@H]1CN(C)S(=O)(=O)c1ccc(Cl)cc1 25.5%
CCC(=O)N1CCc2cc(-c3csc(NC(=O)c4cccc(OC)c4)n3)ccc21 28.3%
CCNC(=O)N1CCc2cc(-c3csc(NC(=O)c4cc(OC)cc(OC)c4)n3)ccc21 -0.582%
